According to ChEMBL document CHEMBL1128275, “Amino-substituted 2-[2'-(dimethylamino)ethyl]-1,2-dihydro-3H- dibenz[de,h]isoquinoline-1,3-diones. Synthesis, antitumor activity, and quantitative structure--activity relationship” (J Med Chem, 1995):

Legend:
[1] = Toxicity ratio of quotient of the IC50 in myocytes divided by the average IC50 for three tumor cell lines; assay type: cell-based; details: myocytes and three tumor cell lines; read-out: Toxicity ratio
In short: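 Calculated ratio: myocyte IC50 (neonatal rat heart cells, 1 h exposure, ATP/protein end point) divided by the mean IC50 across A375 melanoma, OVCAR-3 ovarian and sensitive L1210 leukemia cells under continuous exposure.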

L1210 [2] = test: Antitumor activity against murine L1210 resistant cell line by using MTT assay; assay type: functional, cell-based; details: Mus musculus
L1210 [3] = test: Anti-tumor activity against murine L1210 sensitive cell line by using MTT assay; assay type: functional, cell-based; details: Mus musculus
OVCAR-3 = test: Anti-tumor activity against human OVCAR-3 ovarian cancer cell lines by using MTT assay; assay type: functional, cell-based
In short: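 Human tumor lines (A375 melanoma; OVCAR-3 ovarian carcinoma resistant to standard drugs) under continuous exposure, read by sulforhodamine B or MTT. Drugs from DMSO stocks diluted in PBS pH 7.4, 10^1–10^-5 μg/mL half-log, DMSO ≤0.1%, 37 °C, 5% CO2. MTT: 6 days then 4 h dye, A570. SRB: 8 days, TCA fixation, 0.4% SRB stain, OD 564 nm. Six wells per concentration; IC50 averaged.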

[4] = Cardiotoxicity was measured by using Neonatal rat heart myocyte assay; assay type: toxicity, tissue-based
In short: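 Neonatal rat heart myocytes in culture, 1 h drug exposure; cytotoxicity taken as the concentration lowering the ATP/protein ratio to 0.5, reported as IC50.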

Mus musculus [5] = test: The percent increase in life span of compound was measured against P388 Leukemia cells in mice at a dose of 4.5 mg/kg on days 1,5 and 9; assay type: functional
In short: (§1)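 Standard NCI protocol: 10^6 freshly harvested P388 cells injected ip into 10 adult male DBA/2J mice on day 0; compound given ip on days 1, 5 and 9; control group of 10 mice given tumor cells and saline on the same days. %ILS = 100 × (treated − control lifespan)/control lifespan, using group median lifespans.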

WiDr [6] = test: Activity against resistant cell line of WiDr human colon tumor; assay type: functional, cell-based
In short: (§2)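 WiDr colon cells, sensitive line and a subline selected for resistance to mitoxantrone; MTT assay with continuous drug exposure. Compounds as hydrochlorides, dissolved in DMSO then serially diluted in PBS pH 7.4, 10^1–10^-5 μg/mL in half-log steps, DMSO ≤0.1% final.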

WiDr [7] = test: Activity against sensitive cell line of WiDr human colon tumor; assay type: functional, cell-based; in short: as §2
Mus musculus [8] = test: The percent increase in life span of compound was measured against P388 Leukemia in mice at a dose of 8 mg/kg on days 1,5 and 9; assay type: functional; in short: as §1
Mus musculus [9] = test: The percent increase in life span of compound was measured against P388 Leukemia in mice at a dose of 10 mg/kg on days 1,5 and 9; assay type: functional; in short: as §1
Mus musculus [10] = test: The percent increase in life span of compound was measured against P388 Leukemia cells in mice at a dose of 4 mg/kg on days 1,5 and 9; assay type: functional; in short: as §1
Mus musculus [11] = test: The percent increase in life span of compound was measured against P388 Leukemia cells in mice at a dose of 5 mg/kg on days 1,5 and 9; assay type: functional
Mus musculus [12] = test: The percent increase in life span of compound was measured against P388 Leukemia in mice at a dose of 15 mg/kg on days 1,5 and 9; assay type: functional; in short: as §1
Mus musculus [13] = test: The percent increase in life span of compound was measured against P388 Leukemia cells in mice at a dose of 10 mg/kg on days 1,5 and 9; assay type: functional; in short: as §1
Mus musculus [14] = test: The percent increase in life span of compound was measured against P388 Leukemia cells in mice at a dose of 1.6 mg/kg on days 1,5 and 9; assay type: functional; in short: as §1

## CN(C)CCN1C(=O)c2cccc3cc4cccc(N)c4c(c23)C1=O
[1]
  selectivity ratio: 24
L1210 [2]
  IC50: 0.678 µM
L1210 [3]
  IC50: 0.678 µM
OVCAR-3
  IC50: 1.76 µM
[4]
  Cardiotoxicity: 27.1 µM

## CC(=O)Nc1cc2c3c(c4ccccc4cc3c1)C(=O)N(CCN(C)C)C2=O
[1]
  selectivity ratio: 3.5
L1210 [2]
  IC50: 0.073 µM
L1210 [3]
  IC50: 0.019 µM
OVCAR-3
  IC50: 0.061 µM
[4]
  Cardiotoxicity: 0.177 µM

## CN(C)CCN1C(=O)c2ccc(N)c3cc4ccccc4c(c23)C1=O
[1]
  selectivity ratio: 20
L1210 [2]
  IC50: 0.027 µM
L1210 [3]
  IC50: 0.0054 µM
OVCAR-3
  IC50: 0.068 µM
[4]
  Cardiotoxicity: 1.486 µM

## COc1cccc2c1C(=O)c1c(O)c3c(c(O)c1C2=O)C[C@@](O)(C(=O)CO)C[C@@H]3O[C@H]1C[C@H](N)[C@H](O)[C@H](C)O1 [DOXORUBICIN]
Mus musculus [5]
  ILS at 4.5 mg/kg: 113%
[1]
  selectivity ratio: 181
L1210 [2]
  IC50: 3.88 µM
L1210 [3]
  IC50: 0.035 µM
OVCAR-3
  IC50: 0.035 µM
[4]
  Cardiotoxicity: 11.064 µM

## CN(C)CCN1C(=O)c2cccc3cc4ccc(N)cc4c(c23)C1=O
WiDr [6]
  IC50: 0.018 µM
[1]
  selectivity ratio: 34
WiDr [7]
  IC50: 0.0055 µM
Mus musculus [8]
  ILS at 8 mg/kg: 73%
L1210 [2]
  IC50: 0.0027 µM
L1210 [3]
  IC50: 0.0025 µM
Mus musculus [9]
  ILS at 10 mg/kg: 109%
Mus musculus [10]
  ILS at 4 mg/kg: 27%
OVCAR-3
  IC50: 0.02 µM
[4]
  Cardiotoxicity: 0.943 µM

## CN(C)CCN1C(=O)c2cc(NC(=O)C(C)(C)C)cc3cc4ccccc4c(c23)C1=O
[1]
  selectivity ratio: 9.5
L1210 [2]
  IC50: 0.015 µM
L1210 [3]
  IC50: 0.044 µM
OVCAR-3
  IC50: 0.033 µM
[4]
  Cardiotoxicity: 0.662 µM

## CN(C)CCN1C(=O)c2cccc3cc4c(N)cccc4c(c23)C1=O
[1]
  selectivity ratio: > 6.7
L1210 [2]
  IC50: 6.78 µM
L1210 [3]
  IC50: 6.78 µM
OVCAR-3
  IC50: 9.48 µM
[4]
  Cardiotoxicity: > 81.3 µM

## CN(C)CCN1C(=O)c2cccc3cc4cc(N)ccc4c(c23)C1=O
[1]
  selectivity ratio: 39
L1210 [2]
  IC50: 0.016 µM
L1210 [3]
  IC50: 0.0027 µM
OVCAR-3
  IC50: 0.014 µM
[4]
  Cardiotoxicity: 0.813 µM

## CN(C)CCN1C(=O)c2cccc3cc4c([N+](=O)[O-])cccc4c(c23)C1=O
[1]
  selectivity ratio: 14
L1210 [2]
  IC50: 0.02 µM
L1210 [3]
  IC50: 0.05 µM
OVCAR-3
  IC50: 0.05 µM
[4]
  Cardiotoxicity: 0.65 µM

## CN(C)CCN1C(=O)c2cccc3cc4ccccc4c(c23)C1=O [AZONAFIDE]
Mus musculus [11]
  ILS at 5 mg/kg: 25%
WiDr [6]
  IC50: 0.015 µM
[1]
  selectivity ratio: 44
WiDr [7]
  IC50: 0.01 µM
Mus musculus [9]
  ILS at 10 mg/kg: 63%
Mus musculus [12]
  ILS at 15 mg/kg: 79%
[4]
  Cardiotoxicity: 1.983 µM

## CC(=O)Nc1cccc2cc3cccc4c3c(c12)C(=O)N(CCN(C)C)C4=O
[1]
  selectivity ratio: > 13.2
L1210 [2]
  IC50: 2.43 µM
L1210 [3]
  IC50: 0.243 µM
OVCAR-3
  IC50: 2.43 µM
[4]
  Cardiotoxicity: > 22.5 µM

## CC(=O)Nc1ccc2c3c4c(cccc4cc2c1)C(=O)N(CCN(C)C)C3=O
[1]
  selectivity ratio: 7.7
L1210 [2]
  IC50: 0.17 µM
L1210 [3]
  IC50: 0.114 µM
OVCAR-3
  IC50: 0.013 µM
[4]
  Cardiotoxicity: 0.487 µM

## CN(C)CCN1C(=O)c2c(N)ccc3cc4ccccc4c(c23)C1=O
[1]
  selectivity ratio: 48
L1210 [2]
  IC50: 0.0079 µM
L1210 [3]
  IC50: 0.0054 µM
OVCAR-3
  IC50: 0.012 µM
[4]
  Cardiotoxicity: 0.434 µM

## CN(C)CCN1C(=O)c2cccc3cc(N)cc(c23)C1=O [AMONAFIDE]
[1]
  selectivity ratio: 30
Mus musculus [12]
  ILS at 15 mg/kg: 88%
Mus musculus [13]
  ILS at 10 mg/kg: 45%
[4]
  Cardiotoxicity: 48.4 µM

## O=C1c2c(O)ccc(O)c2C(=O)c2c(NCCNCCO)ccc(NCCNCCO)c21 [MITOXANTRONE]
WiDr [6]
  IC50: 1.4 µM
[1]
  selectivity ratio: 387
WiDr [7]
  IC50: 0.01 µM
L1210 [2]
  IC50: 0.039 µM
L1210 [3]
  IC50: 0.005 µM
OVCAR-3
  IC50: 0.0058 µM
Mus musculus [14]
  ILS at 1.6 mg/kg: 200%
[4]
  Cardiotoxicity: 7.737 µM

## CN(C)CCN1C(=O)c2c(NC(=O)C(C)(C)C)ccc3cc4ccccc4c(c23)C1=O
[1]
  selectivity ratio: > 25
L1210 [2]
  IC50: 0.172 µM
L1210 [3]
  IC50: 0.862 µM
OVCAR-3
  IC50: 0.493 µM
[4]
  Cardiotoxicity: > 24.63 µM

## CN(C)CCN1C(=O)c2cccc3cc4cccc([N+](=O)[O-])c4c(c23)C1=O
[1]
  selectivity ratio: 80
L1210 [2]
  IC50: 0.05 µM
L1210 [3]
  IC50: 0.023 µM
OVCAR-3
  IC50: 0.226 µM
[4]
  Cardiotoxicity: 8.647 µM

## CC(=O)Nc1ccc2cc3cccc4c3c(c2c1)C(=O)N(CCN(C)C)C4=O
WiDr [6]
  IC50: 0.05 µM
[1]
  selectivity ratio: 120
WiDr [7]
  IC50: 0.009 µM
L1210 [2]
  IC50: 0.219 µM
L1210 [3]
  IC50: 0.049 µM
OVCAR-3
  IC50: 0.049 µM
[4]
  Cardiotoxicity: 7.786 µM

## CN(C)CCN1C(=O)c2cccc3cc4ccc(NC(=O)C(C)(C)C)cc4c(c23)C1=O
[1]
  selectivity ratio: 55
L1210 [2]
  IC50: 0.2 µM
L1210 [3]
  IC50: 0.2 µM
OVCAR-3
  IC50: 0.15 µM
[4]
  Cardiotoxicity: 11.025 µM

## CN(C)CCN1C(=O)c2cc(N)cc3cc4ccccc4c(c23)C1=O
[1]
  selectivity ratio: 101
L1210 [2]
  IC50: 0.015 µM
L1210 [3]
  IC50: 0.0062 µM
OVCAR-3
  IC50: 0.02 µM
[4]
  Cardiotoxicity: 1.724 µM

## CC(=O)Nc1ccc2cc3ccccc3c3c2c1C(=O)N(CCN(C)C)C3=O
[1]
  selectivity ratio: > 33
L1210 [2]
  IC50: 0.56 µM
L1210 [3]
  IC50: 0.608 µM
OVCAR-3
  IC50: 0.608 µM
[4]
  Cardiotoxicity: > 24.331 µM

## CC(=O)Nc1c2ccccc2c2c3c(cccc13)C(=O)N(CCN(C)C)C2=O
[1]
  selectivity ratio: > 37
L1210 [2]
  IC50: 0.487 µM
L1210 [3]
  IC50: 0.487 µM
OVCAR-3
  IC50: 0.73 µM
[4]
  Cardiotoxicity: > 24.331 µM
